{"source": "paper PMC2441798", "about": "(Nucleic Acids Research, 2008)", "key": {"PlcRIV": {"test_system": "PlcRIV", "test": "plcA'-lacZ β-galactosidase assay in 407", "type": "cell-based, Bacillus thuringiensis", "settings": "2 µM peptide, 1 h", "procedure,_shortened": "(§1)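 Reporter strain 407 (plcA′Z ΔplcR–papR), carrying plcR on plasmid pHT304 under its own promoter, grown in LB without antibiotics at 37°C with vigorous shaking to stationary-phase onset T0 (OD600 3 ± 0.3). Cultures split into 12 ml fractions. Cognate synthetic PapR penta- or heptapeptide added at 2 µM final, then 1 h incubation. 2 ml pelleted for β-galactosidase assay. Each assay run at least three times.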"}, "PlcRIII": {"test_system": "PlcRIII", "test": "plcA'-lacZ β-galactosidase assay in 407", "type": "cell-based, Bacillus thuringiensis", "settings": "2 µM peptide, 1 h", "procedure,_shortened": "as §1"}, "PlcRI'III": {"test_system": "PlcRI'III", "test": "plcA'-lacZ β-galactosidase assay, chimeric PlcRI'III", "type": "cell-based, Bacillus thuringiensis", "settings": "2 µM heptapeptide, 1 h, PlcRI'III chimera", "procedure,_shortened": "(§2)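 Reporter strain Bacillus 407 (plcA′Z ΔplcR–papR), which carries a plcA promoter–lacZ fusion, was complemented with pHT304-based plasmids carrying modified plcR genes under their own promoter. Cultures were grown in LB without antibiotics at 37°C with vigorous shaking to stationary-phase onset (OD600 3 ± 0.3), then split into 12 ml fractions. Synthetic peptide was added to 2 µM final for 1 h. β-galactosidase was assayed on 2 ml pellets, with at least three repeats.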"}, "PlcRI'II": {"test_system": "PlcRI'II", "test": "plcA'-lacZ β-galactosidase assay, chimeric PlcRI'II", "type": "cell-based, Bacillus thuringiensis", "settings": "2 µM heptapeptide, 1 h, PlcRI'II chimera", "procedure,_shortened": "as §2"}, "PlcRA278K": {"test_system": "PlcRA278K", "test": "plcA'-lacZ β-galactosidase assay, PlcRA278K mutant", "type": "cell-based, Bacillus thuringiensis", "settings": "2 µM heptapeptide, 1 h; similar to PlcRI'II response", "procedure,_shortened": "as §2"}, "PlcRII": {"test_system": "PlcRII", "test": "plcA'-lacZ β-galactosidase assay in 407", "type": "cell-based, Bacillus thuringiensis", "settings": "2 µM peptide, 1 h", "procedure,_shortened": "as §1"}, "PlcR": {"biological_target": "T1, PlcR (Bacillus thuringiensis, UniProt Q45782)", "T1 sequence (Q45782 1-285)": "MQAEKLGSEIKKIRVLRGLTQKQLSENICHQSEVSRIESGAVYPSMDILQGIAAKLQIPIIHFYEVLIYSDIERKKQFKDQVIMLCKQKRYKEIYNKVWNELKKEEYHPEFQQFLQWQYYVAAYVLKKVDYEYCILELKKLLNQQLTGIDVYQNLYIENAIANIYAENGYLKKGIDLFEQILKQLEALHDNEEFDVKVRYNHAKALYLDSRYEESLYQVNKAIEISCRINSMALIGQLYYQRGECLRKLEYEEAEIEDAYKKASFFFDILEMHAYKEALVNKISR", "test": "Steady-state fluorescence anisotropy binding titrations"}}, "note": "Peptide text beside a SMILES is read from it."}
{"compound": "LPFEH", "values": [{"measurement": "activation of plcA'lacZ expression (in words)", "setting": "PlcRIV", "result": "activated"}]}
{"compound": "NEVPFEF", "values": [{"measurement": "activation of plcA'lacZ expression (in words)", "setting": "PlcRIII", "result": "activated"}, {"measurement": "activation of PlcRI'III (in words)", "setting": "PlcRI'III", "result": "not activated"}]}
{"compound": "SDLPFEH", "values": [{"measurement": "activation of plcA'lacZ expression (in words)", "setting": "PlcRIV", "result": "activated"}]}
{"compound": "SDMPFEF", "values": [{"measurement": "activation greater than that of wild-type PlcRI by PapRI", "setting": "PlcRI'II", "result": "about 2 fold"}, {"measurement": "activation less than that of PlcRII by PapRII", "setting": "PlcRI'II", "result": 2, "unit": "fold"}, {"measurement": "activation of PlcRA278K (in words)", "setting": "PlcRA278K", "result": "activated"}, {"measurement": "activation of plcA'lacZ expression (in words)", "setting": "PlcRII", "result": "activated"}]}
{"compound": "MPFEF", "values": [{"measurement": "activation of plcA'lacZ expression (in words)", "setting": "PlcRII", "result": "activated"}]}
{"compound": "CC(C)C[C@H](N)C(=O)N1CCC[C@H]1C(=O)N[C@@H](Cc1ccccc1)C(=O)N[C@@H](CCC(=O)O)C(=O)N[C@@H](Cc1ccccc1)C(=O)O", "note": "[LPFEF] (H-LPFEF-OH)", "values": [{"measurement": "Kd", "setting": "PlcR", "result": 41, "unit": "µM"}]}
{"compound": "VPFEF", "values": [{"measurement": "activation of plcA'lacZ expression (in words)", "setting": "PlcRIII", "result": "activated"}]}
{"compound": "CC(C)C[C@H](NC(=O)[C@H](CC(=O)O)NC(=O)[C@H](C)N)C(=O)N1CCC[C@H]1C(=O)N[C@@H](Cc1ccccc1)C(=O)N[C@@H](CCC(=O)O)C(=O)N[C@@H](Cc1ccccc1)C(=O)O", "note": "[ADLPFEF] (H-ADLPFEF-OH)", "values": [{"measurement": "Kd", "setting": "PlcR", "result": 25, "unit": "µM"}]}
{"compound": "NELPFEF", "values": [{"measurement": "activation of PlcRI'III (in words)", "setting": "PlcRI'III", "result": "partly restores"}]}
